Test results from ChEMBL document CHEMBL1125427, “Synthesis of 3-(2-pyridylethyl)benzoxazolinone derivatives: potent analgesic and antiinflammatory compounds inhibiting prostaglandin E2” (1992).

Legend:
Format in all cases: functional
Mus musculus [1] = test: The compound was evaluated for inhibition of edema induced by histamine at 10 mg/mL
In short: (§1)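 Female albino mice (22 ± 2 g, local breed), six per group, housed in eights with free food and water, acclimatised at least 2 days. Compound given orally at 100 mg/kg; 60 min later 0.01 mL of the phlogistic agent (histamine or serotonin) injected subcutaneously into the right hind paw plantar surface. Paw edema measured with a dial thickness gauge; effect expressed as percent inhibition.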

Mus musculus [2] = test: The compound was evaluated for inhibition of edema induced by serotonin at 250 ug/mL; in short: as §1
Mus musculus [3] = organism: Mus musculus; test: Analgesic activity in mice; design: concentration or dose not given beside the values
In short: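 Female albino mice (22 ± 2 g, local breed), groups of eight, dosed orally at 100 mg/kg as a suspension in 5% gum arabic syrup. After 1 h, 3% acetic acid was given ip at 300 mg/kg. Stretches were counted over 10 min, starting 5 min after injection. Percent activity = |n − n'|/n × 100 against syrup-only controls (n = 6).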

Mus musculus [4] = test: Gastric ulcerogenic activity at a dose of 100 mg/kg
In short: (§2)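 Mice fasted 24 h with water available. Compound in methyl cellulose vehicle given by oral gavage at 0.5 mL/100 g body weight. Animals were killed after 4 h and stomachs examined for lesions under a dissecting microscope. Read-out: ulcer incidence per group of 8 and lesion length (mm/mouse ± SE).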

Mus musculus [5] = test: Gastric ulcerogenic activity at a dose of 30 mg/kg; in short: as §2
Mus musculus [6] = test: Gastric ulcerogenic activity at a dose of 300 mg/kg; in short: as §2
Mus musculus [7] = test: Intestinal ulcerogenic activity at a dose of 100 mg/kg
In short: (§3)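 Fed animals were gavaged with compound on 3 consecutive days and killed 24 h after the last dose. Intestines were examined for ulcers. Read-out: ulcer incidence per group of 8 and lesion length (mm/mouse ± SE).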

Mus musculus [8] = test: The compound was evaluated for inhibition of edema induced by PGE at […]
In short: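 Mice, six per group, dosed orally at 100 mg/kg. After 60 min, PGE2 (20 μg/0.01 mL) was injected subcutaneously into the right hind paw plantar surface. Edema was measured with a dial thickness gauge and the effect expressed as percent inhibition.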

Mus musculus [9] = test: The compound was evaluated for inhibition of edema induced by arachidonic acid at 1 mg/mL
In short: (§4)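 Mice, six per group, dosed orally at 100 mg/kg. After 60 min, 0.01 mL of phlogistic agent (arachidonic acid or bradykinin) was injected subcutaneously into the right hind paw plantar surface. Edema was measured by dial thickness gauge and the effect expressed as percent inhibition.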

Mus musculus [10] = test: Antiinflammatory activity against CPE in mice following peroral administration of 30 mg/kg; details: route oral
In short: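 Female albino mice (22 ± 2 g), six per group, dosed orally. After 60 min, 0.01 mL of 2% carrageenan was injected subcutaneously into the right hind paw plantar surface. Edema was read with a dial thickness gauge 3 h later. ED50 was given in mg/kg po with 95% confidence limits.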

Mus musculus [11] = test: Intestinal ulcerogenic activity at a dose of 300 mg/kg; in short: as §3
Mus musculus [12] = test: Intestinal ulcerogenic activity at a dose of 30 mg/kg; in short: as §3
Mus musculus [13] = test: Gastric ulcerogenic activity at a dose of 300 mg/kg: group of 8 mice were considered for the test; in short: as §2
Mus musculus [14] = test: Gastric ulcerogenic activity at a dose of 30 mg/kg: group of 8 mice were considered for the test; in short: as §2
Mus musculus [15] = test: Intestinal ulcerogenic activity at a dose of 100 mg/kg: group of 8 mice were considered for the test; in short: as §3
Mus musculus [16] = test: Intestinal ulcerogenic activity at a dose of 300 mg/kg: group of 8 mice were considered for the test; in short: as §3
Mus musculus [17] = test: Intestinal ulcerogenic activity at a dose of 30 mg/kg: group of 8 mice were considered for the test; in short: as §3
Mus musculus [18] = test: Gastric ulcerogenic activity at a dose of 100 mg/kg: group of 8 mice were considered for the test; in short: as §2
Mus musculus [19] = test: The compound was evaluated for inhibition of edema induced by bradykinin at 100 ug/mL; in short: as §4
Mus musculus [20] = test: Inhibitory activity against carrageenan induced paw edema in mice; design: concentration or dose not given beside the values

O=C(c1ccccc1Cl)c1cc2oc(=O)n(CCc3ccncc3)c2cc1Cl
Inhibition (Mus musculus [1]): 9.3%
Inhibition (Mus musculus [2]): 8.4%
Analgesic activity (Mus musculus [3]): 92.61%
Lesion length (Mus musculus [4]): 0 mm mice-1
Lesion length (Mus musculus [5]): 0 mm mice-1
Lesion length (Mus musculus [6]): 0.4 mm mice-1
Lesion length (Mus musculus [7]): 0 mm mice-1
Inhibition (Mus musculus [8]): 55%
Inhibition (Mus musculus [9]): 43%
ED50 (Mus musculus [10]): 30 mg/kg
Lesion length (Mus musculus [11]): 0.4 mm mice-1
Lesion length (Mus musculus [12]): 0 mm mice-1
Ulcer incidence (Mus musculus [13]): 1 number/group
Ulcer incidence (Mus musculus [14]): 0 number/group
Ulcer incidence (Mus musculus [15]): 0 number/group
Ulcer incidence (Mus musculus [16]): 0 number/group
Ulcer incidence (Mus musculus [17]): 0 number/group
Ulcer incidence (Mus musculus [18]): 0 number/group
Inhibition (Mus musculus [19]): 12%
Inhibition (Mus musculus [20]): 49.6%
